Assay outcomes: PubChem BioAssay, several laboratories
D1 allo mod: D1 CRE-luciferase signal change, two-sided – cell-based, HEK293 D1, dopamine EC30, D1 allosteric modulator project, primary screen | B-score at 10 µM | AID 641, 2007 | dopamine EC30 potentiation; actives deviate in either direction | D(1A) dopamine receptor (Homo sapiens), P21728 | actives 5.9% (n = 58,000);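 active = luminescence count or its row- and column-corrected plate score outside the 99.7% band of the plate's sample wells, on either side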
M1 antag: antagonists of rat M1 muscarinic receptor | Muscarinic acetylcholine receptor M1 (Rattus norvegicus), P08482 | CHO-M1 cells, Fluo-4 calcium, ACh EC80 antagonist mode; stronger effect = lower value | B-score at 10 µM | actives 3.4% (n = 64,000);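 active = calcium fluorescence response, raw or row-and-column corrected B-score, differing from the plate sample mean either way at a set confidence level, mostly lower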
RORA act: activators of orphan receptor RORA, primary screen, cell-based, luminescence. AID 560, 2006. activation, % at 10 µM. CHO-K1 Gal4-RORA LBD luciferase reporter; percent increase over mock-subtracted basal signal. actives 1.5% (n = 65,000). Nuclear receptor ROR-alpha (Homo sapiens), P35398;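 active = activation above the mean of all tested compounds plus 3 SD, cut at about 49% in these data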;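 also: 0% = DMSO-treated RORA cells and 100% = added signal equal to DMSO minus mock-transfected cells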
Target sequence (P35398 whole entry, looked up, the tested form may be a part): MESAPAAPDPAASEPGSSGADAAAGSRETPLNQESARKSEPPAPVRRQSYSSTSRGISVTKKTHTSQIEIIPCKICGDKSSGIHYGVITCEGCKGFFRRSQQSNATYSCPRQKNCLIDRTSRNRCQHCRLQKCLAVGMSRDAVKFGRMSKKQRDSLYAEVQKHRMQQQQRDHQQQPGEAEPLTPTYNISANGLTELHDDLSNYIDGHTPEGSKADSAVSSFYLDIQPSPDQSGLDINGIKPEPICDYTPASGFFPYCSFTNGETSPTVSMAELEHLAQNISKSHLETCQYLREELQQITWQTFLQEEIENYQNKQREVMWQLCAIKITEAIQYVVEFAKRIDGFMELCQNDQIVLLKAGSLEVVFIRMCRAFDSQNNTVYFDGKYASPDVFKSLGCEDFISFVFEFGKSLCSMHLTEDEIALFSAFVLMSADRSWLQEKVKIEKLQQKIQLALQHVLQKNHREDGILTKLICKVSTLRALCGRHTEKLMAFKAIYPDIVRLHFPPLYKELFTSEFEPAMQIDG
M1 agonist: M1 muscarinic receptor agonists, primary screen, CHO-M1 cells, Fluo-4 calcium, agonist mode | Fluo-4 calcium fluorescence; stronger effect = higher value | actives 3% (n = 64,000) | AID 626, 2007 | B-score at 10 µM | Muscarinic acetylcholine receptor M1;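 active = fluorescence rise, raw or as B-score row- and column-corrected plate score, outside the 99.7% band of its plate's samples, either direction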
SF-1 act: activators of human SF-1, primary screen, cell-based, CHO-K1, Gal4-SF-1 LBD, luciferase luminescence | Steroidogenic factor 1 (Homo sapiens), Q13285 | CHO-K1 Gal4-SF-1 LBD luciferase reporter; % increase over DMSO SF-1-specific signal | activation, % at 10 µM | actives 1.9% (n = 65,000);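 active = activation above the mean activation of all tested compounds plus 3 SD, cut at about 50% in these data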
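Material: Transient Gal4-SF-1 LBD reporter, CHO-K1 | Input: 4,000 cells/well | Dosing: One dose, 10 µM compound, 1% DMSO | Incubation: 20 h compound treatment, 37 °C | Detection: SteadyLite luciferase luminescence | Evaluation: Percent activation relative to DMSO median and mock-transfected background | Benchmarks: DMSO-treated SF-1-transfected cells as negative, DMSO-treated mock-transfected cells lacking SF-1 as background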
Htt clearance: clearance of mutant huntingtin inclusions, primary screen, imaging, HeLa Exon1htt(103Q)mCFP, confocal imaging. aggregate imaging; zero = plate's median compound well. inhibition, % at 1.5 µM. actives 0.42% (n = 47,000);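 active = inhibition of aggregate fluorescence above about 70%, also judged a hit by eye on the cell image, limit read from the data, passing the limit was not always enough; inconclusive = no rule stated for this call; inactive = not judged a hit on image review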;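 also: cells exposed to compound for three days before fixation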
M1 agonist conf: rat M1 muscarinic receptor agonists, confirmation, CHO-M1 cells, Fluo-4 calcium, duplicate retest. shares compounds with M1 agonist. Fluo-4 calcium fluorescence, agonist mode; actives lie on both sides. fluorescence change (max-min) at 10 µM. actives 19% (n = 1,700);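 active = fluorescence change differs from the solvent-only DMSO control mean at a set confidence level in both duplicate runs; inconclusive = differs from solvent-only control mean in just one of two runs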;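 also: an EC20 dose of acetylcholine follows compound addition during the same imaging run; raw fluorescence intensity difference in instrument units with no normalization to controls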
M4 ag counter: agonist activity at rat M4 receptor, confirmation, counter-screen for M1 allosteric modulator project, cell-based, agonist mode. shares compounds with M1 agonist. CHO M4/Gqi5 cells, Fluo-4 calcium fluorescence; actives lie on both sides. fluorescence change (max-min) at 10 µM. actives 9% (n = 1,700). AID 1741, 2009;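 active = fluorescence change differing from the plate's solvent-only control wells at 99.7% confidence in both duplicates, whether higher or lower; inconclusive = differs from solvent controls in only one of two duplicates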
* = called active by the depositor. Rows were chosen to be rich in hits. Some 11% of all compounds tested hit in one or more screens of this group.

For COC(=O)C1CCN(C(=O)c2cc(OC)c(OC)c(OC)c2)CC1 the results were D1 allo mod -0.267, M1 antag -0.796, RORA act -11.8, M1 agonist -0.23, SF-1 act -3.9 and Htt clearance 8.4.
`O=C(NN=C1CCCC1)C(=O)Nc1cccc(C(F)(F)F)c1` gave Htt clearance -49.7.
`CC1CCC(NC(=O)c2cc3c(=O)n(C)c4ccccc4c3n2C)CC1` (configuration not stated) gave D1 allo mod 0.0249, M1 antag -0.193, RORA act 40.6, M1 agonist 3.7*, SF-1 act 31.8, M1 agonist conf -7.57 and M4 ag counter -16.8.
`Cn1c(C(=O)NC2CCCCC2)cc2c(=O)n(C)c3ccccc3c21` gave D1 allo mod -0.446, M1 antag 0.172, RORA act 2.3, M1 agonist 3.81*, SF-1 act -9.6, M1 agonist conf inconclusive and M4 ag counter inconclusive.
`O=C(NCc1ccc(Cl)cc1)c1noc2c1CCCC2` gave D1 allo mod 0.742, M1 antag -0.217, RORA act -2.5, M1 agonist 1.23 and SF-1 act -3.1.
Screening Cc1cc(C)cc(N(CC(=O)N2CCN(Cc3ccccc3)CC2)S(=O)(=O)c2c(C)noc2C)c1 returned D1 allo mod -0.216, M1 antag 0.298, RORA act 15.0, M1 agonist -0.191, SF-1 act -0.2 and Htt clearance -54.4.
For CC(=O)N1CCc2cc(S(=O)(=O)NCCCOC(C)C)ccc21 the results were M1 antag 0.441, RORA act -4.3, M1 agonist -2.12*, SF-1 act -3.5, M1 agonist conf -9.78 and M4 ag counter inconclusive.
O=C(CSc1ncn[nH]1)Nc1ccccc1C(=O)O was read as D1 allo mod 0.267, M1 antag -0.943, RORA act -7.7, M1 agonist 0.0403, SF-1 act 1.3 and Htt clearance -43.9.
`O=C(NCc1ccc(Cl)cc1)c1cc(-c2ccco2)on1` gave D1 allo mod 0.0831, M1 antag -0.343, RORA act -17.7, M1 agonist 0.262 and SF-1 act -4.7.
Screening COc1cccc(C2CC(C(F)(F)F)n3ncc(C(=O)O)c3N2)c1 (configuration not stated) returned D1 allo mod -0.605, M1 antag -0.547, RORA act -6.5, M1 agonist -0.252 and SF-1 act 11.9.
Screening COc1ccc(CCNc2oc(Cc3ccccc3)nc2C#N)cc1OC returned D1 allo mod 0.789, M1 antag -0.386, RORA act 0.6, M1 agonist 6.5*, SF-1 act 25.8, M1 agonist conf -30.7* and M4 ag counter inconclusive.
For CSc1nc2ccc(S(=O)(=O)Nc3c(C)n(C)n(-c4ccccc4)c3=O)cc2s1 the results were D1 allo mod -2.05, M1 antag -2.77*, RORA act -6.2, M1 agonist 6.15*, SF-1 act 2.9, M1 agonist conf inconclusive and M4 ag counter -87.5.
For CCOc1ccc(C2C(C#N)=C(N)N3C(=C2C#N)Sc2ccccc23)cc1 (configuration not stated) the results were D1 allo mod -0.0224, M1 antag -0.441, RORA act 25.0, M1 agonist 9.91*, SF-1 act 18.3, M1 agonist conf inconclusive and M4 ag counter inconclusive.
CCOC(=O)CSc1nc(N)c(C#N)c(-c2ccc(OCC)cc2)c1C#N was read as D1 allo mod 0.726, M1 antag 0.0322, RORA act -21.0, M1 agonist -0.294, SF-1 act 15.2 and Htt clearance -4.4.
For Cc1ccc(F)c(NC=C2C(=O)OC(C)(C)OC2=O)c1 the results were D1 allo mod 1.19, RORA act -22.2 and SF-1 act 2.3.
CC(=O)Oc1ccc2oc(=O)c3c(c2c1)CCCN3C(=O)CN1CCN(c2ncccn2)CC1 was read as D1 allo mod 0.798, M1 antag 0.117, RORA act -9.0, M1 agonist 0.393 and SF-1 act 8.0.
Screening O=C(NCc1ccc2c(c1)OCO2)c1ccc(C2SCC(=O)N2Cc2ccco2)cc1 (configuration not stated) returned D1 allo mod -0.627, M1 antag -1.84, RORA act 7.1, M1 agonist -0.806, SF-1 act 20.1 and Htt clearance 32.1.
Screening CCOC(=O)CNC(=O)CSc1ncnc2c1cnn2-c1ccc(C)cc1 returned D1 allo mod -3.27, M1 antag 0.000357, RORA act -14.5, M1 agonist -2.17*, SF-1 act -23.4, Htt clearance 33.2, M1 agonist conf 5.29 and M4 ag counter -18.8.
Screening C=CCN1C(=O)C2(c3ccccc31)C1CCCC=C1C(C#N)=C(N)C2(C#N)C#N (configuration not stated) returned D1 allo mod 0.4, M1 antag 0.0499, RORA act 12.1, M1 agonist -0.727 and SF-1 act -3.8.
Screening Nc1ccc2c(C(F)(F)F)cc(=O)oc2c1 returned D1 allo mod -0.000439, M1 antag 0.198, RORA act 17.8, M1 agonist 26.4*, SF-1 act -9.2, Htt clearance -8.7, M1 agonist conf 171* and M4 ag counter 146.
Screening CC(C)C(c1nnnn1C1CCCC1)N(C)C1CCCCC1 (configuration not stated) returned D1 allo mod 0.274, M1 antag -0.0905, RORA act 7.4, M1 agonist 9.67*, SF-1 act -16.0, Htt clearance 50.8, M1 agonist conf -3.33 and M4 ag counter -17.
For CCC(=O)Nc1nc(-c2ccccc2)ns1 the results were Htt clearance -29.9.
